One may read the inhibition as the drop in the measured response relative to a control, in per cent.

Drawing on ChEMBL document CHEMBL1131251, “Inhibition of in vitro and in vivo HIV replication by a distamycin analogue that interferes with chemokine receptor function: a candidate for chemotherapeutic and microbicidal application” (J Med Chem, 1998), this text covers inhibition for two compounds.

Molecules are shown by their SMILES.

Holding throughout (details): HEK293; concentration not given here
Assay [1] concerns CXCR2 (Homo sapiens). The experiment in a line: The compound was tested for inhibition of Chemokine (IL-8) binding against CXCR2 transfected in HEK 293 cells.
Assay [2] has as its target C-C chemokine receptor type 5 (Homo sapiens) (UniProt P51681). Briefly: The compound was tested for inhibition of Chemokine (MIP-1Alpha) binding against C-C chemokine receptor type 5 transfected in HEK 293 cells. The class given is cell-based. The procedure, abridged: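 Competition binding in HEK-293 cells transfected with the named receptor, at 1 × 10^6 cells/mL in RPMI 1640 with 1% BSA and 5 mM HEPES pH 8.0. Cells were mixed with 0.2 ng/assay radiolabeled chemokine plus test compound at a single concentration of 200 μM, rotated 45 min at room temperature, then spun through a 10% sucrose/PBS cushion. Cell-bound radioactivity was gamma-counted; triplicates, n ≥ 2; t-test against a drug-free control.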

Assay [3] shares this target. Briefly: The compound was tested for inhibition of Chemokine (RANTES) binding against C-C chemokine receptor type 5 transfected in HEK 293 cells. In kind it is cell-based. The procedure, abridged:
(§1)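 CCR5 stably transfected HEK-293 cells at 1 × 10^6 cells/mL in RPMI 1640, 1% BSA, 5 mM HEPES pH 8.0. Constant radiolabeled chemokine (0.2 ng/assay) plus competitor at a single 200 μM concentration. Rotated 45 min at room temperature, spun through a 10% sucrose/PBS cushion, and cell-bound radioactivity gamma-counted. Inhibition measured against a drug-free control; triplicate, n ≥ 2.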

In assay [4] the test system is CXCR2 (Homo sapiens). Briefly: The compound was tested for inhibition of Chemokine r (IL-8) binding against CXCR2 transfected in HEK 293 cells.
Assay [5] addresses C-C chemokine receptor type 5 (Homo sapiens) (UniProt P51681). Briefly: The compound was tested for inhibition of Chemokine (MIP-1Beta) binding against C-C chemokine receptor type 5 transfected in HEK 293 cells. The class given is cell-based. The procedure, abridged:
as §1

C-C chemokine receptor type 5 (Homo sapiens), sequence (P51681 whole entry, looked up): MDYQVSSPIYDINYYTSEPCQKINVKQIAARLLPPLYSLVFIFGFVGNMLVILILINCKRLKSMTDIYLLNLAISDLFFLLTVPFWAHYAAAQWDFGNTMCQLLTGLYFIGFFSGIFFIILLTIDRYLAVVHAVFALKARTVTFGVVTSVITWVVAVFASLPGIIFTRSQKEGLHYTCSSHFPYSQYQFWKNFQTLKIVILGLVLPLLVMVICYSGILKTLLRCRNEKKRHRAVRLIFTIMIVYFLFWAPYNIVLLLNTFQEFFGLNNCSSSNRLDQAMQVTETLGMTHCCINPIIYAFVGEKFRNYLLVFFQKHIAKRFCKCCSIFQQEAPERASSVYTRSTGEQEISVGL

Turning to `Cn1cc(NC(=O)c2cc(NC(=O)Nc3c[nH]c(C(=O)Nc4cc(C(=O)Nc5ccc(S(=O)(=O)O)c6cccc(S(=O)(=O)O)c56)n(C)c4)c3)c[nH]2)cc1C(=O)Nc1ccc(S(=O)(=O)O)c2cccc(S(=O)(=O)O)c12`, the inhibition was 5.4% in the assay on CXCR2 (Homo sapiens) [1], 6.5% in assay [2] and -3.1% in assay [3].
Consider `Cn1cc(N)cc1C(=O)Nc1ccc(S(=O)(=O)O)c2cc(S(=O)(=O)O)ccc12`, for which the inhibition in the assay with CXCR2 (Homo sapiens) [4] is 0.3%; in assay [2], 9.5%; in assay [5], 6.6%; in assay [3] it was -1%.
